Assay results published in ChEMBL document CHEMBL1152833, “Synthesis of some novel N4-(naphtha[1,2-d]thiazol-2-yl)semicarbazides as potential anticonvulsants” (Eur J Med Chem, 2009).
Activity calls are given as the source filed them.

Legend:
[1] = system: Mus musculus; assay: Neurotoxicity in Swiss albino mouse at 300 mg/kg, ip after 4 hrs by rotarod test; format: toxicity, organism-based; set-up: dose 300 mg/kg, route intraperitoneal; settings: in vivo
Outline: (§1)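 Rotarod test in male Swiss albino mice (18–25 g) after i.p. dosing at 30, 100 and 300 mg/kg, read at 0.5 and 4 h. Mice falling within 30 s in a pre-check were excluded. Neurotoxicity was scored as the minimum dose at which half or more of the mice fell off the rod.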

[2] = system: Mus musculus; assay: Anticonvulsant activity in ip dosed Swiss albino mouse assessed as minimum drug concentration required for inhibition of maximal electroshock-induced seizure in half or more of mouse after 0.5 hrs by MES test; format: functional
Outline: (§2)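 Male Swiss albino mice (18–25 g) received compound i.p. at 30, 100 and 300 mg/kg. MES seizures were induced after 0.5 and 4 h, with a drop of 0.9% saline placed in the eye before the electrodes went on. Protection meant abolition of the hind-limb tonic extensor component. The tabulated value is the minimum dose protecting half or more of the mice.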

[3] = system: Mus musculus; assay: Anticonvulsant activity against maximal electroshock-induced seizures in Swiss albino mouse at 300 mg/kg, ip after 4 hrs by MES test; format: functional, organism-based; set-up: dose 300 mg/kg; outline: as §2
[4] = system: Mus musculus; assay: Anticonvulsant activity against pentylenetetrazole-induced seizures in Swiss albino mouse at 300 mg/kg, ip after 0.5 hrs by scPTZ test; format: functional, organism-based; set-up: dose 300 mg/kg
Outline: (§3)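 Male Swiss albino mice (18–25 g) were dosed i.p. at 30, 100 and 300 mg/kg, examined at 0.5 and 4 h. PTZ 85 mg/kg (CD97) was given and the animals were […]. Protection meant absence of any threshold convulsion, i.e. clonic spasm lasting at least 5 s. The value is the minimum dose active in half or more of the mice.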

[5] = system: Mus musculus; assay: Toxicity to Swiss albino mouse assessed as mortality following tonic extension at 300 mg/kg, ip after 4 hrs; format: organism-based; set-up: dose 300 mg/kg, route intraperitoneal; settings: in vivo
[6] = system: Mus musculus; assay: Neurotoxicity in ip dosed Swiss albino mouse assessed as minimum drug concentration required for falling off the rotarod by half or more of mouse after 0.5 hrs by rotarod test; format: toxicity, organism-based; settings: in vivo; outline: as §1
[7] = system: Mus musculus; assay: Anticonvulsant activity in ip dosed Swiss albino mouse assessed as minimum drug concentration required for inhibition of maximal electroshock-induced seizure in half or more of mouse after 4 hrs by MES test; format: functional; outline: as §2
[8] = system: Mus musculus; assay: Anticonvulsant activity in ip dosed Swiss albino mouse assessed as minimum drug concentration required for inhibition of pentylenetetrazole-induced seizures in half or more of mouse after 0.5 hrs by scPTZ test; format: functional; outline: as §3
[9] = system: Mus musculus; assay: Neurotoxicity in ip dosed Swiss albino mouse assessed as minimum drug concentration required for falling off the rotarod by half or more of mouse after 4 hrs by rotarod test; format: toxicity, organism-based; settings: in vivo; outline: as §1
[10] = system: Rattus norvegicus; assay: Anticonvulsant activity against pentylenetetrazole-induced seizures in Wistar albino rat at 50 mg/kg, po after 0.25 hrs by scPTZ test; format: functional, organism-based; set-up: dose 50 mg/kg
Outline: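 Male Wistar rats (100-125 g), compound given orally at 50 mg/kg, then challenged with scPTZ at 70 mg/kg. Absence of such a convulsion counted as protection. Groups of four rats were scored at 0.25, 0.5, 1 and 2 h as number protected out of four.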

[11] = system: Mus musculus; assay: Anticonvulsant activity against maximal electroshock-induced seizures in Swiss albino mouse at 300 mg/kg, ip after 0.5 hrs by MES test; format: functional, organism-based; set-up: dose 300 mg/kg; outline: as §2
[12] = system: Mus musculus; assay: Anticonvulsant activity against pentylenetetrazole-induced seizures in Swiss albino mouse at 300 mg/kg, ip after 4 hrs by scPTZ test; format: functional, organism-based; set-up: dose 300 mg/kg; outline: as §3
[13] = system: Mus musculus; assay: Neurotoxicity in Swiss albino mouse at 300 mg/kg, ip after 0.5 hrs by rotarod test; format: toxicity, organism-based; set-up: dose 300 mg/kg, route intraperitoneal; settings: in vivo
Outline: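 Male Swiss albino mice (18-25 g) received the compound i.p. at 30, 100 or 300 mg/kg and were tested on the rotarod 0.5 and 4 h later. Mice were pre-checked, and any that fell off within 30 s were excluded. Neurotoxicity was scored as falling off the rod. The value is the minimum dose affecting half or more of the mice.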

[14] = system: Mus musculus; assay: Antioxidant activity against PTZ-induced decrease in superoxide dismutase activity in Swiss albino mouse brain assessed as enzyme units per mg of protein causing 50% inhibition in NBT reduction rate at 100 mg/kg, ip administered 30 mins before PTZ challenge measured after 4 hrs; format: functional; settings: route intraperitoneal
Outline: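 Same mouse dosing: 100 mg/kg i.p. 30 min before PTZ 85 mg/kg, brains taken at 4 h. Total SOD was measured in the ethanol phase of an ethanol/chloroform (5:3) extract, as inhibition of NBT reduction by xanthine–xanthine oxidase. One unit gives 50% inhibition; activity is expressed per mg protein (Lowry). n=6, mean ± SEM.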

[15] = system: Mus musculus; assay: Anticonvulsant activity in ip dosed Swiss albino mouse assessed as minimum drug concentration required for inhibition of pentylenetetrazole-induced seizures in half or more of mouse after 4 hrs by scPTZ test; format: functional; outline: as §3
[16] = system: Rattus norvegicus; assay: Anticonvulsant activity against pentylenetetrazole-induced seizures in Wistar albino rat at 50 mg/kg, po after 2 hrs by scPTZ test; format: functional, organism-based; set-up: dose 50 mg/kg
Outline: (§4)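 Male Wistar rats (100–125 g) were given compound orally at 50 mg/kg. They were challenged with scPTZ at 70 mg/kg at 0.25, 0.5, 1.0 and 2.0 h, and seizures were watched for. Protection meant absence of clonic spasm lasting at least 5 s. The score is the number of rats protected out of four.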

[17] = system: Mus musculus; assay: Antioxidant activity against PTZ-induced lipid peroxidation in Swiss albino mouse brain assessed as malondialdehyde content per mg of protein at 100 mg/kg, ip preincubated for 30 mins before PTZ challenge measured after 4 hrs by TBARS assay; format: functional; settings: route intraperitoneal
Outline: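 Mice were dosed 100 mg/kg i.p. 30 min before PTZ 85 mg/kg, and brains were homogenized after 4 h. For TBARS, homogenate supernatant was heated with SDS, acetic acid and 0.8% thiobarbituric acid at 95 °C for 1 h. The product was extracted into n-butanol/pyridine and read at 532 nm. Results are pmol MDA/mg protein, n=6, mean ± SEM.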

[18] = system: Rattus norvegicus; assay: Anticonvulsant activity against pentylenetetrazole-induced seizures in Wistar albino rat at 50 mg/kg, po up to 2 hrs by scPTZ test; format: functional, organism-based; set-up: dose 50 mg/kg; outline: as §4
[19] = system: Rattus norvegicus; assay: Neurotoxicity in Wistar albino rat at 50 mg/kg, po by rotarod test; format: toxicity, organism-based; set-up: dose 50 mg/kg, route oral; settings: in vivo
[20] = system: Mus musculus; assay: Toxicity to Swiss albino mouse assessed as mortality following tonic extension at 300 mg/kg, ip after 0.5 hrs; format: organism-based; set-up: dose 300 mg/kg, route intraperitoneal; settings: in vivo

| Compound | Activity [1] | Activity [2] [mg/kg] | Activity [3] | Activity [6] [mg/kg] | Activity [7] [mg/kg] | Activity [8] [mg/kg] | Activity [9] [mg/kg] | Activity [11] | Activity [12] | Activity [13] | Activity [15] [mg/kg] | further results |
| --- | --- | --- | --- | --- | --- | --- | --- | --- | --- | --- | --- | --- |
| COc1ccc(OC)c(/C=N/NC(=O)Nc2nc3c(ccc4ccccc43)s2)c1 | Non-toxic | 300 | inactive | 300 |  |  |  |  |  |  |  | Activity [4]: inactive; Activity [5]: Toxic |
| O=C(N/N=C/c1ccc(Cl)cc1)Nc1nc2c(ccc3ccccc32)s1 |  | 100 |  | 100 | 100 | 300 | 300 |  |  |  |  | Activity [5]: Toxic |
| CCC1(C)CC(=O)NC1=O (centres undefined) [ETHOSUXIMIDE] | Non-toxic |  | inactive |  |  | 300 |  | inactive | inactive | Non-toxic |  | Activity [10]: inactive |
| O=C(N/N=C/c1ccc([N+](=O)[O-])cc1)Nc1nc2c(ccc3ccccc32)s1 |  | 300 |  | 300 | 300 | 100 | 300 |  |  |  | 300 | Activity [14]: 58; Activity [16]: inactive; Activity [17]: 309 pmol |
| COc1cc(/C=N/NC(=O)Nc2nc3c(ccc4ccccc43)s2)ccc1O |  | 300 |  | 300 | 300 | 300 | 100 |  |  |  | 300 |  |
| CN(C)c1ccc(/C=N/NC(=O)Nc2nc3c(ccc4ccccc43)s2)cc1 |  |  | inactive | 300 |  | 300 | 300 | inactive |  |  | 300 |  |
| O=C(N/N=C/c1ccc(F)cc1)Nc1nc2c(ccc3ccccc32)s1 |  | 300 |  | 300 | 300 | 100 | 300 |  |  |  | 100 | Activity [14]: 57; Activity [18]: Active; Activity [19]: Non-toxic; Activity [17]: 278 pmol |
| COc1cc(/C=N/NC(=O)Nc2nc3c(ccc4ccccc43)s2)cc(OC)c1 | Non-toxic |  | inactive |  |  |  |  | inactive | inactive | Non-toxic |  | Activity [20]: Toxic |
| O=C(N/N=C/c1ccc(O)cc1)Nc1nc2c(ccc3ccccc32)s1 | Non-toxic |  | inactive |  |  |  |  | inactive | inactive | Non-toxic |  | Activity [20]: Toxic |
| CCC1(c2ccccc2)C(=O)NC(=O)NC1=O [PHENOBARBITAL] |  | 100 |  | 100 | 30 | 30 | 300 |  |  |  | 30 |  |
| COc1ccc(/C=N/NC(=O)Nc2nc3c(ccc4ccccc43)s2)cc1 | Non-toxic |  | inactive |  |  |  |  | inactive | inactive | Non-toxic |  | Activity [20]: Toxic |
